High-throughput results from PubChem BioAssay.
CYP2C19 activ: cytochrome P450 2C19 (human) activation. P33261. recombinant CYP2C19, luciferin-H EGE luminescence; active compounds read high; 0 = fully inhibited enzyme, 1 = untreated enzyme. activation factor at 5 µM. 96,000 tested, under 10 active. AID 1025;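 active means activation factor of at least 2 at 5 µM in the primary screen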
Target sequence (P33261 whole entry, looked up): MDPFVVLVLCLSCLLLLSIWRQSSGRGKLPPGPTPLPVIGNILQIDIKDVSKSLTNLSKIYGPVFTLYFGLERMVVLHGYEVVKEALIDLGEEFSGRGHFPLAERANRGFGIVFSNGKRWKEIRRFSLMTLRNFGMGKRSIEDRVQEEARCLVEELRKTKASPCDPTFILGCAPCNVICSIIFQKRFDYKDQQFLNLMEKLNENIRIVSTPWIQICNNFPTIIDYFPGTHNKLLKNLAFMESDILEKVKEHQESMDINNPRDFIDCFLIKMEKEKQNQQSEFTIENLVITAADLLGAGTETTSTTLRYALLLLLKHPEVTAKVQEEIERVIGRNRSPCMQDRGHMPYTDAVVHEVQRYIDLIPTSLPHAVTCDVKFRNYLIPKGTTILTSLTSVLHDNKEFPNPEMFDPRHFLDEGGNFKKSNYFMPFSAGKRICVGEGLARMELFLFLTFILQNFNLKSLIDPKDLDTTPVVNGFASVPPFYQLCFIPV
E coli WT exp: blocks growth of wild type E. coli BW25113. OD600 absorbance. growth inhibition, % at 100 µM. 0.15% of 98,000 active. AID 710;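 active means growth inhibition above about 50% at one test dose, limit read from the data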;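 further: growth measured after 20 h incubation at 37 °C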
CYP2C19 inhib: blocks human cytochrome P450 2C19 | P33261 | CYP2C19 Supersomes, luciferin-H EGE luminescence, 30 min | inhibition, % at 5 µM | 21% of 96,000 active;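 active means CYP2C19 inhibition above a set limit at 5 µM in the primary screen, cut at about 50% in these data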
Ecoli tolC: E. coli tolC mutant growth inhibition | growth inhibition, % at 10 µM (by protocol) | AID 573 | 2.2% of 65,000 active | E. coli BW25113 tolC mutant growth, OD615;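 active means growth inhibition at or above a cutoff equal to the mean over every tested compound plus 3 SD, cut at about 60% in these data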;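 further: growth measured after 20 h incubation at 37 °C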
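Material: E. coli BW25113 ΔtolC::kan, tolC deletion mutant strain. Measure: percent growth inhibition. Schedule: 37 °C, 20 h exposure. Doses: single-point testing at 10 µM. Signal: A615 absorbance measurement. Buffer or medium: kanamycin-containing LB broth (50 µg/mL).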
CYP2C9 act: activators of human CYP2C9; 1.4% of 96,000 active; recombinant CYP2C9, luciferin-H conversion, luminescence; active compounds read high; factor 1 = untreated enzyme, 0 = blocked; P11712; activation factor at 5 µM;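 active means activation factor of 2 or more for CYP2C9 at a 5 µM dose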
CYP2C9 inhib: blocks human cytochrome P450 2C9. CYP2C9 Supersomes, luciferin-H conversion, luminescence. inhibition, % at 5 µM. 20% of 96,000 active;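 active means blocking of liver enzyme CYP2C9 beyond about 50% at 5 µM, limit read from the data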
Large screens that a line does not name were inactive. Only some compounds are listed: those with a hit (about 29% of all), similar ones and a draw of the others.

Cc1ccc(C)c(OCc2nnc(N)s2)c1	none (no result: Ecoli tolC)
CC1(C)Cc2c(C#N)c(NC3CCCCC3)nc(-c3ccco3)c2CO1	CYP2C9 inhib 60
Cc1ccc(S(=O)(=O)NCc2ccco2)cc1C	CYP2C19 inhib 80, CYP2C9 act 2.7
CC(=O)Nc1ccc(S(=O)(=O)N(CC(=O)O)Cc2ccccc2)cc1	none
Cc1cc(/C=N/n2cnnc2)c(C)n1-c1ccc(Cl)cc1Cl	CYP2C19 inhib 99, CYP2C9 inhib 94
CCCn1c2c(c(O)c(C(=O)Nc3ccc(OCC)cc3)c1=O)CCCC2	CYP2C9 inhib 52
CCOc1cc(/C=C(/C#N)c2nc3ccccc3[nH]2)ccc1OCc1ccc(C(=O)O)o1	none (no result: CYP2C19 activ, CYP2C19 inhib, Ecoli tolC, CYP2C9 act, CYP2C9 inhib)
NC(=O)c1c(NC(=O)COC(=O)CSc2nnc(-c3ccc(Cl)cc3)o2)sc2c1CCC2	CYP2C9 inhib 79
Cc1onc(-c2ccccc2)c1C(=O)Nc1ccc(S(=O)(=O)NC2=NCCCCC2)cc1	none
COc1ccc(OC)c(N(CC(=O)Nc2ccc3c(c2)OCO3)S(=O)(=O)c2ccccc2)c1	CYP2C19 inhib 98, CYP2C9 inhib 100
COCCNC(=O)c1ccccc1NC(=O)COc1ccccc1	none
Cc1cc(N2CCCCCC2)nc(-c2ccccc2O)n1	Ecoli tolC 80.8
O=C(NCC1CCCO1)c1onc(CSc2ccccc2)c1C(=O)O (stereo not given)	none (no result: Ecoli tolC)
O=C(CS(=O)(=O)Cc1ccccc1)Nc1ncccn1	none
CC(=O)c1ccc(NC(=O)CCc2c(C)nc3ncnn3c2C)cc1	none (no result: CYP2C19 activ, E coli WT exp, CYP2C19 inhib, CYP2C9 act, CYP2C9 inhib)
COc1cccc(-n2ccnc2SCC(=O)NCc2ccccc2)c1	CYP2C19 inhib 95.5
CCOC(=O)c1nn(-c2ccccc2F)c(-c2ccccc2)c1C(=O)c1ccccc1	none (no result: Ecoli tolC)
O=C1/C(=C/c2cccs2)N=C(c2cccs2)N1Nc1ccccc1	CYP2C9 inhib 93 (no result: Ecoli tolC)
Cc1cccc(Nc2nc(-c3ccccn3)cs2)n1	CYP2C19 inhib 58, Ecoli tolC 98, CYP2C9 inhib 52
COc1ccc(N2CSC3=C(C#N)C(c4cccc(OC)c4OC)CC(=O)N3C2)cc1 (stereo not given)	none
CCn1cc(Br)c(C(=O)Nc2ccc(F)c(Cl)c2)n1	CYP2C19 inhib 92, CYP2C9 inhib 75
Oc1c(CN2CCN(c3ccccn3)CC2)cc(Cl)c2cccnc12	E coli WT exp 54, Ecoli tolC 98
CCOc1ccc(N(CC(=O)NCCCOC)S(C)(=O)=O)cc1	none
Cc1ccccc1Nc1nnc(SCc2cc(=O)n3ccsc3n2)s1	none (no result: Ecoli tolC)
Cn1c(/C=C/c2ccc([N+](=O)[O-])o2)nc2ccccc2c1=O	E coli WT exp 65 (no result: CYP2C19 activ, CYP2C19 inhib, Ecoli tolC)
CCc1ccccc1N1CSC2=C(C#N)C(c3ccccc3F)CC(=O)N2C1 (stereo not given)	CYP2C19 inhib 82, CYP2C9 inhib 94
Cc1ccc(NS(=O)(=O)c2ccc(CCC(=O)NCCO)cc2)cc1	CYP2C19 inhib 58, CYP2C9 inhib 85 (no result: Ecoli tolC)
O=S(=O)(Nc1nc(-c2sccc2Cl)cs1)c1cc(Cl)ccc1Cl	CYP2C19 inhib 90, CYP2C9 inhib 99 (no result: Ecoli tolC)
COc1cccc(C2/C(=C(/O)c3cnn(-c4ccccc4)c3C)C(=O)C(=O)N2CCN(C)C)c1 (stereo not given)	none (no result: CYP2C19 activ, CYP2C19 inhib, CYP2C9 act, CYP2C9 inhib)
Cc1noc(NS(=O)(=O)c2ccc(N3C(=O)c4ccccc4C3=O)cc2)c1C	none
CC(C)C1=NN2C(=N)CC(=O)N=C2S1	none (no result: Ecoli tolC)
COc1ccc(N2C(=O)CC(Nc3ccc(C)cc3)C2=O)cc1 (stereo not given)	CYP2C9 inhib 74 (no result: Ecoli tolC)
NC(=O)CS(=O)(=O)c1nc2ccccc2n1Cc1ccccc1F	none
COc1ccc2ncn(-c3ccccc3)c2c1	CYP2C19 inhib 95, CYP2C9 inhib 55
O=C1C2ON(c3ccc(Cl)cc3)C(c3ccco3)C2C(=O)N1c1ccccc1 (stereo not given)	CYP2C19 inhib 93, CYP2C9 inhib 58
COC(=O)c1ccccc1NC(=O)c1ccc(Cn2cc(Cl)cn2)o1	CYP2C19 inhib 50 (no result: Ecoli tolC)
CC(C)(C)C(=O)CC1(O)C(=O)N(Cc2ccccc2)c2ccccc21 (stereo not given)	CYP2C19 inhib 72, CYP2C9 inhib 54 (no result: Ecoli tolC)
COc1ccc(-c2cc(C(=O)Nc3c(C)nn(Cc4ccc(Cl)cc4)c3C)no2)cc1	CYP2C19 inhib 51
O=C(C1CCN(S(=O)(=O)N2CCOCC2)CC1)N1CCN(Cc2ccc3c(c2)OCO3)CC1	none
CCCCCCNC(=O)C(C(=O)OCC)C1CCCCC1 (stereo not given)	none
CCn1c(SCc2nc3ccccc3c(=O)[nH]2)nnc1-c1cccnc1	CYP2C19 inhib 90.3
C=C(C)Cn1c(SCC#N)nc2ccccc2c1=O	none
